Drawing on ChEMBL document CHEMBL1777791, “Protective effect of ε-viniferin on β-amyloid peptide aggregation investigated by electrospray ionization mass spectrometry” (Bioorg Med Chem, 2011), this text covers inhibition, IC50 and Activity for 3 compounds.

Calls of active or inactive are those of the source. The rule behind the calls is not given here.

A short description of series [1]: Inhibition of amyloid beta (25 to 35) fibril formation at 10 uM by UV-visible spectrometry analysis. The gist of the method: (§1)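 Aβ(25-35) stock (1 mM) prepared in sterile water at 4 °C by brief vortexing, then sonicated 10 min. Polyphenol stock 1 mg/mL in MeOH. Reaction used 10 mM phosphate buffer, pH 7.2, 100 µM peptide final and polyphenol at 5 or 10 µM final. Fibril formation followed by UV–visible spectrophotometry.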

The nature of series [2]: Inhibition of amyloid beta (1 to 40) fibril formation at 5 uM by UV-visible spectrometry analysis. The gist of the method: (§2)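 Full-length Aβ stock (1 mM) prepared in sterile water at 4 °C by brief vortexing, then sonicated 10 min. Polyphenol stock 1 mg/mL in MeOH. Reaction used 10 mM phosphate buffer, pH 7.2, 50 µM peptide final and polyphenol at 5 or 10 µM final. Fibril formation followed by UV–visible spectrophotometry.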

The nature of series [3]: Inhibition of amyloid beta (1 to 40) fibril formation at 10 uM by UV-visible spectrometry analysis. A digest of the protocol:
as §2

Series [4] is described as follows: Inhibition of amyloid beta (1 to 42) fibril formation at 10 uM by UV-visible spectrometry analysis. The gist of the method:
as §2

Series [5] is described as follows: Inhibition of amyloid beta (25 to 35) fibril formation by UV-visible spectrometry analysis. The gist of the method: as §1
Series [6] in a line: Inhibition of amyloid beta (1 to 42) fibril formation at 5 uM by UV-visible spectrometry analysis. A digest of the protocol: as §2
Series [7] concerns PC-12. In words: Antiamyloidogenic activity in rat PC12 cells assessed as protection against amyloid beta (25 to 35)-induced cell death at 10 uM after 24 hrs by MTT assay. Format: functional. The gist of the method:
(§3)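 PC12 cells kept in DMEM-Glutamax with 15% heat-inactivated horse serum, 2.5% FBS and antibiotics at 37 °C, 10% CO2, on poly-D-lysine. Seeded 10,000 cells/well and grown 24 h. Aβ was preincubated with or without compound at 37 °C for 48 h, diluted in medium and added (Aβ final 10 µM). After 24 h, MTT 0.5 mg/ml for 3 h at 37 °C, DMSO solubilisation, A595. Read-out is % of control cells.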
In general terms: Tetrazolium dyes change colour on reduction, which living cells bring about.

In series [8] the test system is PC-12. Kind of series: Antiamyloidogenic activity in rat PC12 cells assessed as protection against amyloid beta (1 to 42)-induced cell death at 10 uM after 24 hrs by MTT assay. In kind it is functional. A digest of the protocol: as §3
The nature of series [9]: Binding affinity to amyloid beta (1 to 40) assessed as non-covalent protein-compound complex formation at 10 uM using 35% methanol by electrospray ionization mass spectrometry analysis. The gist of the method: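 ESI ion-trap MS by direct infusion at 180 µL/h. Aβ(1-40) and compound mixed 1:1 molar (10 µM) in 35% methanol. Spectra recorded over m/z 150–2000 in positive and negative ion modes at normal scan resolution. Non-covalent complex ions identified.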

The subject of series [10] is PC-12. Kind of series: Antiamyloidogenic activity in rat PC12 cells assessed as protection against amyloid beta (1 to 40)-induced cell death at 10 uM after 24 hrs by MTT assay. In kind it is functional. The gist of the method:
as §3

Series [11] relates to PC-12. Kind of series: Cytotoxicity against rat PC12 cells up to 10 uM after 24 hrs by MTT assay. The conditions noted are these: pc-12, 24 h.

Regarding `Oc1ccc(/C=C/c2cc(O)cc(O)c2)cc1`, the inhibition (in general, the drop in the measured response relative to a control, in per cent) was determined as 63% in series [1], 22% in series [2], 52% in [3] and 61% in series [4].
`OC[C@H]1O[C@@H](Oc2cc(/C=C/c3ccc(O)cc3)c3c(c2)O[C@H](c2ccc(O)cc2)[C@H]3c2cc(O)cc(O)c2)[C@H](O)[C@@H](O)[C@@H]1O`: the 50% inhibitory concentration (IC50) (in general, the concentration that inhibits the measured activity by half) in [5] is less than 1000 nM. The inhibition amounted to 93% in series [1]; 59% in series [2]; 97% in series [3]; 70% in [6]; 89% in [4]. Besides, the Activity was 80% with PC-12 [7], 87% in the series on PC-12 [8], 79% in the series on PC-12 [10] and “Non-toxic” in the series with PC-12 [11]. Besides, in series [9], the result was Active.
Turning to `O=C(O)/C=C/c1ccc(O)cc1`, the outcome in series [9] was inactive.
